In ChEMBL document CHEMBL4316598, “Synthesis, antiproliferative and apoptosis induction potential activities of novel bis(indolyl)hydrazide-hydrazone derivatives” (Bioorg Med Chem, 2019) one finds Activity and IC50 data, which are given here for one compound.

One experiment has as its system SCC-25. Briefly: Cytotoxicity against human SCC25 cells assessed as reduction in cell viability after 4 hrs by MTT assay. In kind it is functional, cell-based. In general terms: Tetrazolium dyes change colour on reduction, which living cells bring about.
Experiment [1] concerns MCF7. Kind of experiment: Induction of apoptosis in human MCF7 cells assessed as early apoptotic cells at 1 uM after 8 hrs by annexin-V FITC/propidium iodide staining based flow cytometric analysis relative to control. In kind it is functional. Summed up: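 Cells were grown in DMEM with 10% heat-inactivated FBS at 37 °C and 5% CO₂, then plated at 500,000 cells/well in 24-well plates. They were treated from a DMSO stock (DMSO ≤0.1%) for 8, 12 or 16 h. After a PBS wash, cells were resuspended in binding buffer (10 mM HEPES pH 7.4, 2.5 mM CaCl₂, 140 mM NaCl, 0.1% BSA), stained 40 min with FITC-annexin V, then with PI, and run on the flow cytometer immediately. Values are the mean of three independent experiments.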
On the technique in general: In flow cytometry, cells or beads pass a laser one at a time.

The subject of experiment [2] is MCF7. Kind of experiment: Induction of cell cycle arrest in human MCF7 cells at 1 uM after 16 hrs by propidium iodide/RNase A staining based FACS analysis. In kind it is functional. Put shortly: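 Cells were seeded at 1 million cells/mL in 24-well plates and grown to 70% confluence. They were exposed at 1 µM for 16 h, washed in cold PBS, fixed in absolute ethanol and stored at −20 °C. Staining was with RNase A (20 µg/mL final) and PI (50 µg/mL final) for 30 min at 37 °C in the dark. Results are given as the percentage of cells in each cell-cycle phase by FACS.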

In experiment [3] the test system is HeLa. Kind of experiment: Induction of ROS generation in human HeLa cells at 5 uM after 4 hrs by DCFH-DA staining-based fluorescence spectrophotometric analysis relative to control. In kind it is functional. Summed up: (§1)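 DCFH-DA ROS: HeLa or MCF-7 cells at 2×10^6/well cultured 12 h, treated 4 or 8 h; t-BHP (10 μM) is the positive control. DCFH-DA 10 μM added for 10 min at 37 °C, cells washed twice with PBS. Fluorescence read at ex 485/em 520 nm. For the NAC arm, NAC (5 mM) is added to the medium before treatment.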

For experiment [4], the system named is HeLa. Kind of experiment: Induction of ROS generation in human HeLa cells at 5 uM after 8 hrs by DCFH-DA staining-based fluorescence spectrophotometric analysis relative to control. In kind it is functional. Summed up: as §1
In experiment [5] the test system is MCF7. Briefly: Induction of nitric oxide production in human MCF7 cells measured over 8 hrs by Griess reaction based assay. In kind it is functional, cell-based. Summed up: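 Cells seeded at 2×10^6 cells/well for 12 h, then exposed to 1, 5 and 10 μM compound for 8 h at 37 °C. Culture supernatant mixed with Griess reagent (0.002% N-1-naphthyl-ethylenediamine dihydrochloride, 0.5% sulfanilic acid, 14% glacial acetic acid). Nitrite read by absorbance at 550 nm and compared with vehicle group.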
A general note: Griess reagent forms a coloured azo dye with nitrite.

Experiment [6] deals with MCF7. Kind of experiment: Effect on mitochondrial membrane potential in human MCF7 cells assessed as shift change at 5 uM measured over 4 hrs by Rhodamine 123 dye-based fluorescence assay. In kind it is functional, cell-based. Put shortly:
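Mitochondrial potential: HeLa or MCF-7 cells treated with 5 µM (final) for 1, 2, 4 and 8 h. Rhodamine 123 added, cells incubated 30 min at 37 °C, washed with PBS, and analysed by flow cytometry. Fluorescence histogram shift is compared with control.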

Experiment [7] deals with MCF7. Briefly: Induction of caspase-dependent apoptosis in human MCF7 cells assessed as activation of caspase-3 at 1 to 3 uM after 24 hrs by Western blot analysis. In kind it is functional, cell-based. Summed up:
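Cleaved caspase-3 immunoblot. Cells were exposed at 1, 3 and 5 µM for 24 h at 37 °C, with paclitaxel 3 µM as positive control. Lysis was in ice-cold Triton X-100 buffer, and protein was measured by BCA. Lysates were separated by electrophoresis, transferred to nitrocellulose and blocked in milk. Primary antibody was applied overnight at 4 °C and secondary for 1 h at 28 °C. Detection was by enhanced chemiluminescence.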

The test system of experiment [8] is MCF7. Briefly: Induction of caspase-dependent apoptosis in human MCF7 cells assessed as activation of caspase-8 at 1 to 3 uM after 24 hrs by Western blot analysis. In kind it is functional, cell-based. Put shortly:
(§2)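 Cells were treated at 1, 3 and 5 µM for 24 h at 37 °C. Lysis was in ice-cold Triton X-100 buffer with protease and phosphatase inhibitors; nuclear proteins were extracted separately. Protein was quantified by BCA. Lysates were separated by electrophoresis, transferred to nitrocellulose and blocked in non-fat milk for 1 h. Primary antibody was applied overnight at 4 °C and secondary for 1 h at 28 °C. Detection was by enhanced chemiluminescence.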

For experiment [9], the system named is MCF7. Kind of experiment: Induction of caspase-dependent apoptosis in human MCF7 cells assessed as activation of caspase-9 at 1 to 3 uM after 24 hrs by Western blot analysis. In kind it is functional, cell-based. Summed up:
as §2

Experiment [10] relates to HeLa. Kind of experiment: Induction of caspase-dependent apoptosis in human HeLa cells assessed as activation of caspase-9 at 1 to 3 uM after 24 hrs by Western blot analysis. In kind it is functional, cell-based. Summed up:
as §2

The test system of experiment [11] is MCF7. Briefly: Induction of apoptosis in human MCF7 cells assessed as increase in Mcl-1 short level at 1 to 3 uM after 24 hrs by Western blot analysis. In kind it is functional, cell-based. Put shortly: as §2
The test system of experiment [12] is HeLa. Kind of experiment: Induction of ROS generation in human HeLa cells at 5 uM after 24 hrs by CM-H2DCFDA staining-based FACS analysis. In kind it is functional, cell-based. Summed up: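 CM-H2DCFDA ROS: HeLa or MCF-7 cells at 2×10^6/well in 6-well plates treated with 5 μM (final) for 12 or 24 h at 37 °C. Cells harvested, washed with PBS, stained with CM-H2DCFDA in PBS 30 min at 37 °C, washed with ice-cold PBS. Read by FACScan with 488 nm argon laser.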

The subject of experiment [13] is MCF7. Briefly: Induction of apoptosis in human MCF7 cells assessed as up-regulation of total p53 level at 5 uM after 12 hrs by sandwich ELISA. In kind it is functional, cell-based. Summed up: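 Cells were treated at 5 µM for 12, 24 and 48 h. Lysis was in ice-cold lysis buffer with 1 mM PMSF (5 min on ice), followed by three freeze-thaw cycles and a 10 min spin at 4 °C. Acetylated and total p53 were measured in the supernatant by kit sandwich ELISA, read at 450 nm. The control index is sample absorbance divided by that of untreated cells at the same time. Values are mean ± SD of triplicate experiments.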

The target in experiment [14] is Mitogen-activated protein kinase; ERK1/ERK2 (Homo sapiens) (UniProt P27361+P28482). Kind of experiment: Activation of ERK1/2 phosphorylation in human HeLa cells assessed as increase in ratio of phosphorylated ERK1/2 to total ERK1/2 level at 5 uM by ELISA. In kind it is cell-based. Put shortly:
(§3)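 Cell-based ELISA: HeLa or MCF-7 cells (20×10^3/well) grown overnight at 37 °C, 5% CO2, treated with 5 μM, then fixed and blocked. Probed with rabbit anti-total and anti-phospho P38, JNK or ERK1/2 (1:100), then HRP anti-rabbit IgG. Result is the phospho/total ratio; inhibitor arms use […], […] or SP600125. n=3.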

In experiment [15] the target is c-Jun N-terminal kinase, JNK (Homo sapiens) (UniProt P45983+P53779+P45984). Briefly: Activation of JNK phosphorylation in human HeLa cells assessed as increase in ratio of phosphorylated JNK to total JNK level at 5 uM by ELISA. In kind it is cell-based. Put shortly:
as §3

Experiment [16] concerns MCF7. Kind of experiment: Induction of ERK/MAPK signal transduction pathway in human MCF7 cells assessed as increase in c-jun level. In kind it is cell-based.

The structures appear in SMILES notation. The source made the active and inactive calls. The rule behind the calls is not given here.

Mitogen-activated protein kinase; ERK1/ERK2 (Homo sapiens), sequence (P27361 whole entry, looked up): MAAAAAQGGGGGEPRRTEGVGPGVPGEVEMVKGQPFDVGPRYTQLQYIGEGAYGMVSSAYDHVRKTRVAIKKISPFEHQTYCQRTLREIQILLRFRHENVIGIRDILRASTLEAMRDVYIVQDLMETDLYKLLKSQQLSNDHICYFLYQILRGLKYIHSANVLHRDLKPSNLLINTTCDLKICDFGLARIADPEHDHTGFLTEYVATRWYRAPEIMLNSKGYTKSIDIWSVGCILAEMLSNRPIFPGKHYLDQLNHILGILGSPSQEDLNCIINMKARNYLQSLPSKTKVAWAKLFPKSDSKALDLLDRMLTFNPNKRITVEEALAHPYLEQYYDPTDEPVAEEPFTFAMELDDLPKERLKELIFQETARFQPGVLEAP
Mitogen-activated protein kinase; ERK1/ERK2 (Homo sapiens), sequence (P28482 whole entry, looked up): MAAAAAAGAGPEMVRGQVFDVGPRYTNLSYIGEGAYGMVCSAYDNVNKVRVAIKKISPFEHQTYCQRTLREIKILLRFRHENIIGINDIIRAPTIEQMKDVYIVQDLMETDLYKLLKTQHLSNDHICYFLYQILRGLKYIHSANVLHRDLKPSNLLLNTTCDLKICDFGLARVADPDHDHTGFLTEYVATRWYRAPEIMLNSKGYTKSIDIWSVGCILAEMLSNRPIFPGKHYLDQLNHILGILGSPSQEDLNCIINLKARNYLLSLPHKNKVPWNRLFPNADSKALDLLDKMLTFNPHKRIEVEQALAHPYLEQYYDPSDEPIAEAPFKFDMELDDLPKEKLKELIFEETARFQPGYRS

`Cn1cc(/C=N\NC(=O)c2cn(C)c3ccc(Br)cc23)c2ccccc21`: the Activity result is “Dose-dependent effect” with SCC-25; 2.26% with MCF7 [1]; 29.9% in the experiment on HeLa [3]; 58.9% with HeLa [4]; “Dose-dependent effect” in the experiment on MCF7 [5]. Moreover, the IC50 (usually the concentration at which inhibition is half-maximal) with SCC-25 (SCC-25, 4 h) was determined as 10.1 µM. Also, the outcome in the experiment with MCF7 [2], in the experiment on MCF7 [7], in the experiment with MCF7 [8], in the experiment with MCF7 [9] and with HeLa [10] was inactive. The result (with MCF7 [6]; with MCF7 [11]; in the experiment on HeLa [12]; with MCF7 [13]; in experiment [14]; in [15]) was Active. The outcome with MCF7 [16] was Active.
